Eleven compounds from ChEMBL document CHEMBL4145643, “Antiplasmodial β-Triketone-Flavanone Hybrids from the Flowers of the Australian Tree Corymbia torelliana” (J Nat Prod, 2018) can be followed below.

The source made the active and inactive calls. No cut-off for these calls is given here.

Series [1] deals with Plasmodium falciparum. As to the kind of experiment: Antiplasmodial activity against drug-sensitive Plasmodium falciparum 3D7 ring stage infected in human erythrocytes after 72 hrs by DAPI staining based method. The class given is functional, organism-based. To be noted: 3D7, 72 h. A digest of the protocol: (§1)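 Sorbitol-synchronized ring-stage parasites in O+ erythrocytes (2% parasitemia, 0.3% hematocrit), culture medium RPMI-1640 with Albumax and human serum. 16-point dilution series, 40 μM to 0.5 nM, 72 h at 95% N2/5% O2/5% CO2. Parasites stained with DAPI in Triton X-100/saponin permeabilization buffer, counted by confocal imaging. Normalized to 0.4% DMSO and 5 μM puromycin controls. IC50 from four-parameter logistic fit.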

Series [2] concerns HEK293. The series is described as follows: Cytotoxicity against human HEK293 cells at 40 uM after 72 hrs by resazurin dye based fluorescence assay. The class given is cell-based. The conditions noted are these: hek293, 72 h. In short, it runs like this:
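HEK293 cells grown in DMEM with 10% FBS, seeded at 2000 cells/well 24 h before dosing. Compounds given as in the parasite assay (top 40 μM), 72 h at 37 °C and 5% CO2. Medium then replaced with 44 μM resazurin; fluorescence (530/595 nm) read after a further 5–6 h. Normalized to in-plate controls.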

The subject of series [3] is Plasmodium falciparum. The series is described as follows: Antiplasmodial activity against 4-aminoquinoline/antifolates-resistant Plasmodium falciparum Dd2 ring stage infected in human erythrocytes at 40 uM after 72 hrs by DAPI staining based method. The series is classed as functional. In short, it runs like this: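 Sorbitol-synchronized ring-stage parasites at 2% parasitemia, 0.3% hematocrit in human O+ erythrocytes. Culture medium: RPMI-1640 with glutamine, hypoxanthine, Albumax, human serum. 16-point concentration-response, 40 μM to 0.5 nM. Incubated 72 h under 95% N2, 5% O2, 5% CO2. DAPI added in permeabilization buffer (Triton X-100, saponin, EDTA). Parasites counted by confocal high-content imaging. Normalized to DMSO and 5 μM puromycin controls. IC50 from four-parameter logistic fit.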

Series [4] concerns Plasmodium falciparum. The series is described as follows: Antiplasmodial activity against 4-aminoquinoline/antifolates-resistant Plasmodium falciparum Dd2 ring stage infected in human erythrocytes after 72 hrs by DAPI staining based method. The class given is functional, organism-based. To be noted: Dd2, 72 h. In short, it runs like this: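 Sorbitol-synchronized ring-stage parasites at 2% parasitemia, 0.3% hematocrit in human O+ erythrocytes. 16-point concentration-response, 40 μM to 0.5 nM. DAPI added in permeabilization buffer (Triton X-100, saponin, EDTA). Parasites counted by confocal high-content imaging. Normalized to DMSO and 5 μM puromycin controls. IC50 from four-parameter logistic fit.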

In series [5] the test system is Plasmodium falciparum. As to the kind of experiment: Antiplasmodial activity against drug-sensitive Plasmodium falciparum 3D7 ring stage infected in human erythrocytes at 40 uM after 72 hrs by DAPI staining based method. The class given is functional, organism-based. A digest of the protocol: as §1

In turn, `Cc1c(O)c2c(c3c1OC1=C(C(=O)C(C)(C)C(=O)C1(C)C)[C@@H]3CC(C)C)O[C@H](c1ccccc1)CC2=O` registered an IC50 in series [1] of 7.2 µM. Also, the Activity entry in series [2] (40 µM) is reported as “Non-Toxic”.

As to `Cc1c(O)c2c(c3c1OC1=C(C(=O)C(C)(C)C(=O)C1(C)C)[C@H]3CC(C)C)O[C@H](c1ccccc1)CC2=O`, in series [1], half-maximal inhibition (IC50) required 7.2 µM. In series [2] (40 µM), the Activity result is on record as “Non-Toxic”.

Consider `CCc1nc(N)nc(N)c1-c1ccc(Cl)cc1` [PYRIMETHAMINE], for which the Activity in series [3] and in series [2] (40 µM) was 62% in each case.

With `Cc1c2c(c(O)c3c1OC1=C(C(=O)C(C)(C)C(=O)C1(C)C)C3CC(C)C)C(=O)C[C@@H](c1ccccc1)O2` (stereo not given in full), the IC50 in series [1] came out at 9.8 µM; in series [4], 11.9 µM. Besides, in series [2] (40 µM), the Activity result is reported as “Non-Toxic”.

In series [1], `Cc1c(O)c([C@@H](CC(C)C)C2=C(O)C(C)(C)C(=O)C(C)(C)C2=O)c(O)c2c1O[C@H](c1ccccc1)CC2=O` had an IC50 of 3.2 µM. The Activity in series [2] (40 µM) is 75%.

Consider `CCN(CC)CCCC(C)Nc1ccnc2cc(Cl)ccc12` (stereo not given) [CHLOROQUINE], for which the Activity result in series [2] (40 µM) is “Non-Toxic”.

For the compound `C[C@H]1[C@@H](O)O[C@@H]2O[C@@]3(C)CC[C@H]4[C@H](C)CC[C@@H]1[C@@]24OO3` [ARTENIMOL], the IC50 was found to be 0.0004 µM in series [1] and 0.00043 µM in series [4]. Besides, the Activity in series [2] (20 µM, in the assay text read “at 20 uM” for “at 40 uM”) was 83%.

In the case of `CC(C)CC[C@]1(O)[C@H](O)C(C)(C)[C@@H](O)C(C)(C)[C@@H]1O`, the outcome in series [5] and in series [3] was inactive. The Activity entry in series [2] (40 µM) was “Non-Toxic”.

For `C[C@H]1[C@H](OC(=O)CCC(=O)O)O[C@@H]2O[C@@]3(C)CC[C@H]4[C@H](C)CC[C@@H]1[C@@]24OO3` [ARTESUNATE], 0.001 µM corresponded to half-maximal inhibition in series [1] (IC50). For the same compound, the Activity in series [2] (20 µM, in the assay text read “20 uM” for “40 uM”) amounted to 94%.

As for `Cc1c(O)c([C@H](CC(C)C)C2=C(O)C(C)(C)C(=O)C(C)(C)C2=O)c(O)c2c1O[C@H](c1ccccc1)CC2=O`, the IC50 in series [1] was 3.2 µM. Further, in series [2] (40 µM), the Activity came to 75%.

In turn, `CC(C)C[C@H]1C[C@@]2(CC[C@H]3C[C@@H]2C3(C)C)OC2=C1C(=O)C(C)(C)C(=O)C2(C)C` returned an IC50 in series [1] of 16.6 µM. In addition, in series [3], the outcome was inactive. The Activity result in series [2] (40 µM) is reported as “Non-Toxic”.
